# Measurements taken from ChEMBL document CHEMBL1165899, “Synthesis and antitumor evaluation of novel cyclic arylsulfonylureas: ADME-T and pharmacophore prediction” (2010).
# Columns and labels:
# Assay type in all cases: functional
# [1] = system: RXF 393; assay: Growth inhibition of human RXF393 cells at 10 uM after 48 hrs by sulforhodamine B assay relative to control; details: RXF 393, 48 h, read-out: GI
# [2] = system: SF-268; assay: Growth inhibition of human SF268 cells at 10 uM after 48 hrs by sulforhodamine B assay relative to control; details: SF-268, 48 h, read-out: GI
# [3] = system: EKVX; assay: Growth inhibition of human EKVX cells at 10 uM after 48 hrs by sulforhodamine B assay relative to control; details: read-out: GI
# [4] = system: OVCAR-4; assay: Growth inhibition of human OVCAR4 cells at 10 uM after 48 hrs by sulforhodamine B assay relative to control; details: OVCAR-4, 48 h, read-out: GI
# [5] = system: SNB-75; assay: Growth inhibition of human SNB75 cells at 10 uM after 48 hrs by sulforhodamine B assay relative to control; details: SNB-75, 48 h, read-out: GI
# [6] = system: NCI-H460; assay: Growth inhibition of human NCI-H460 cells at 10 uM after 48 hrs by sulforhodamine B assay relative to control; details: NCI-H460, 48 h, read-out: GI
# [7] = system: 786-0; assay: Growth inhibition of human 786-0 cells at 10 uM after 48 hrs by sulforhodamine B assay relative to control; details: 786-0, 48 h, read-out: GI
# [8] = system: NCI-H322M; assay: Growth inhibition of human NCI-H322M cells at 10 uM after 48 hrs by sulforhodamine B assay relative to control; details: read-out: GI
# [9] = system: T47D; assay: Growth inhibition of human T47D cells at 10 uM after 48 hrs by sulforhodamine B assay relative to control; details: read-out: GI
# Outline: (§1)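 NCI 60-cell-line single-dose screen at 10 µM. Cells were plated at 5000–40,000 cells/well according to doubling time, in medium with 2 mM L-glutamine, and held 24 h at 37 °C, 5% CO₂, 100% humidity before drug. Time-zero plates were TCA-fixed. Exposure was 48 h, then TCA fixation and sulforhodamine B staining for 10 min, acetic acid washes, 10 mM trizma solubilization and A515. % inhibition = 100 − % activity, where 100% is the DMSO-solvent control.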
# [10] = system: SK-MEL-5; assay: Growth inhibition of human SK-MEL-5 cells at 10 uM after 48 hrs by sulforhodamine B assay relative to control; details: SK-MEL-5, 48 h, read-out: GI
# [11] = system: CAKI-1; assay: Growth inhibition of human Caki1 cells at 10 uM after 48 hrs by sulforhodamine B assay relative to control; details: CAKI-1, 48 h, read-out: GI
# [12] = system: SN12C; assay: Growth inhibition of human SN12C cells at 10 uM after 48 hrs by sulforhodamine B assay relative to control; details: read-out: GI
# [13] = system: SW-620; assay: Growth inhibition of human SW620 cells at 10 uM after 48 hrs by sulforhodamine B assay relative to control; details: SW-620, 48 h, read-out: GI; outline: as §1
# [14] = system: SK-MEL-2; assay: Growth inhibition of human SK-MEL-2 cells at 10 uM after 48 hrs by sulforhodamine B assay relative to control; details: SK-MEL-2, 48 h, read-out: GI
# [15] = system: UACC-62; assay: Growth inhibition of human UACC62 cells at 10 uM after 48 hrs by sulforhodamine B assay relative to control; details: UACC-62, 48 h, read-out: GI; outline: as §1
# [16] = system: SNB-19; assay: Growth inhibition of human SNB19 cells at 10 uM after 48 hrs by sulforhodamine B assay relative to control; details: SNB-19, 48 h, read-out: GI
# [17] = Growth inhibition of human […] cells at 10 uM after 48 hrs by sulforhodamine B assay relative to control; details: read-out: GI
# [18] = system: SK-MEL-28; assay: Growth inhibition of human SK-MEL-28 cells at 10 uM after 48 hrs by sulforhodamine B assay relative to control; details: SK-MEL-28, 48 h, read-out: GI
# [19] = system: MCF7; assay: Growth inhibition of human MCF7 cells at 10 uM after 48 hrs by sulforhodamine B assay relative to control; details: MCF7, 48 h, read-out: GI
# [20] = system: HCT-116; assay: Growth inhibition of human HCT116 cells at 10 uM after 48 hrs by sulforhodamine B assay relative to control; details: HCT-116, 48 h, read-out: GI
# [21] = system: UACC-257; assay: Growth inhibition of human UACC257 cells at 10 uM after 48 hrs by sulforhodamine B assay relative to control; details: UACC-257, 48 h, read-out: GI; outline: as §1
# [22] = system: U-251; assay: Growth inhibition of human U251 cells at 10 uM after 48 hrs by sulforhodamine B assay relative to control; details: U-251, 48 h, read-out: GI; outline: as §1
# [23] = system: HCT-15; assay: Growth inhibition of human HCT15 cells at 10 uM after 48 hrs by sulforhodamine B assay relative to control; details: HCT-15, 48 h, read-out: GI
# [24] = system: K562; assay: Growth inhibition of human K562 cells at 10 uM after 48 hrs by sulforhodamine B assay relative to control; details: K562, 48 h, read-out: GI
# [25] = system: SF-295; assay: Growth inhibition of human SF295 cells at 10 uM after 48 hrs by sulforhodamine B assay relative to control; details: SF-295, 48 h, read-out: GI
# [26] = system: PC-3; assay: Growth inhibition of human PC3 cells at 10 uM after 48 hrs by sulforhodamine B assay relative to control; details: PC-3, 48 h, read-out: GI
# [27] = system: LOX IMVI; assay: Growth inhibition of human LOXIMVI cells at 10 uM after 48 hrs by sulforhodamine B assay relative to control; details: read-out: GI
# [28] = system: HCC 2998; assay: Growth inhibition of human HCC2998 cells at 10 uM after 48 hrs by sulforhodamine B assay relative to control; details: HCC 2998, 48 h, read-out: GI
# [29] = system: CCRF-CEM; assay: Growth inhibition of human CCRF-CEM cells at 10 uM after 48 hrs by sulforhodamine B assay relative to control; details: read-out: GI
# [30] = system: TK-10; assay: Growth inhibition of human TK10 cells at 10 uM after 48 hrs by sulforhodamine B assay relative to control; details: TK-10, 48 h, read-out: GI; outline: as §1
# [31] = system: HL-60(TB); assay: Growth inhibition of human HL-60(TB) cells at 10 uM after 48 hrs by sulforhodamine B assay relative to control; details: HL-60, 48 h, read-out: GI
# Outline: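 Part of a 60-cell-line panel screen at a single concentration. Cells were plated at 5000–40,000 cells/well according to doubling time and pre-incubated 24 h at 37 °C, 5% CO₂, with time-zero plates fixed. Drug exposure ran 48 h. Plates were stained with SRB, rinsed with 1% acetic acid, dye dissolved in 10 mM trizma base, read at 515 nm. % inhibition = 100 − % activity versus DMSO-only wells; 100–200% denotes lethality.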
# [32] = system: UO-31; assay: Growth inhibition of human UO31 cells at 10 uM after 48 hrs by sulforhodamine B assay relative to control; details: UO-31, 48 h, read-out: GI; outline: as §1
# [33] = system: OVCAR-3; assay: Growth inhibition of human OVCAR-3 cells at 10 uM after 48 hrs by sulforhodamine B assay relative to control; details: OVCAR-3, 48 h, read-out: GI
smiles,measurement,setting,value
CN(C)c1ccc(/C=C2\NC(=O)N(S(=O)(=O)c3ccc(Cl)cc3)C2=O)cc1,inhibition of growth at 10 µM,[1],95.7%
same,inhibition of growth at 10 µM,[2],-21.6%
same,inhibition of growth at 10 µM,[3],14.7%
same,inhibition of growth at 10 µM,[4],7.93%
same,inhibition of growth at 10 µM,[5],-5.55%
same,inhibition of growth at 10 µM,[6],-15.8%
same,inhibition of growth at 10 µM,[7],-0.44%
same,inhibition of growth at 10 µM,[8],-16.5%
same,inhibition of growth at 10 µM,[9],-9.29%
same,inhibition of growth at 10 µM,[10],-3.11%
same,inhibition of growth at 10 µM,[11],-5.71%
same,inhibition of growth at 10 µM,[12],0.04%
same,inhibition of growth at 10 µM,[13],-1.96%
same,inhibition of growth at 10 µM,[14],1.29%
same,inhibition of growth at 10 µM,[15],3.93%
same,inhibition of growth at 10 µM,[16],-6.78%
same,inhibition of growth at 10 µM,[17],-6.72%
same,inhibition of growth at 10 µM,[18],-4.69%
same,inhibition of growth at 10 µM,[19],-6.37%
same,inhibition of growth at 10 µM,[20],-3.55%
same,inhibition of growth at 10 µM,[21],-1.01%
same,inhibition of growth at 10 µM,[22],-0.69%
same,inhibition of growth at 10 µM,[23],1.55%
same,inhibition of growth at 10 µM,[24],8.89%
same,inhibition of growth at 10 µM,[25],-8.92%
same,inhibition of growth at 10 µM,[26],-6.65%
same,inhibition of growth at 10 µM,[27],6.44%
same,inhibition of growth at 10 µM,[28],-54%
same,inhibition of growth at 10 µM,[29],2.95%
same,inhibition of growth at 10 µM,[30],-33.4%
same,inhibition of growth at 10 µM,[31],4.85%
same,inhibition of growth at 10 µM,[32],5.5%
same,inhibition of growth at 10 µM,[33],-13.9%
